# Data published in ChEMBL document CHEMBL1123516, “Substituted 1,3,4-thiadiazoles with anticonvulsant activity. 1. Hydrazines” (J Med Chem, 1986).
# What was measured:
# [1] = test system: Mus musculus; experiment: Anticonvulsant activity tested by maximal electroshock test (MES) in mouse after 1 hr of administration; assay type: functional
# Method in brief: (§1)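 Male BKW mice (LACA origin), 18-22 g, dosed ip or po with compound dissolved or suspended in 2% Tween 80 in distilled water. Readout was block of hind limb tonic seizure. ED50 was derived by probit analysis using the computerized Bliss method.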
# [2] = test system: Mus musculus; experiment: Anticonvulsant activity tested by maximal metrazole seizure (MMS) test in mouse after 1 hr of administration; assay type: functional
# Method in brief: (§2)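 Male BKW mice, 18-22 g, dosed orally with compound in 2% Tween 80/water. Metrazol 120 mg/kg ip was given 1 h after dosing. ED50 for block of hind limb tonic seizure was derived by Bliss probit analysis.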
# [3] = Neurotoxicity by performing a rotarod test in mouse after 1 hr of administration; assay type: toxicity, organism-based; conditions: in vivo
# Method in brief: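 Male BKW mice, 18-22 g, were pre-trained on a rotorod turning at 16 rpm (3 cm drum). They were dosed ip or po in 2% Tween 80/water and tested at timed intervals. TD50, the dose at which 50% fell off the rod, was derived by probit analysis.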
# [4] = test system: Rattus norvegicus; experiment: Maximum percent fall in mean arterial blood pressure was evaluated by injecting 100 mg/kg perorally in DOCA hypertensive rats; assay type: functional; conditions: route oral
# [5] = test system: Mus musculus; experiment: Inhibition of hind limb tonus was tested at time of peak effect by maximal electroshock test (MES) in mouse on intraperitoneal administration of compound; assay type: functional; conditions: Hindlimb, ip; method in brief: as §1
# [6] = test system: Mus musculus; experiment: Inhibition of hind limb tonus was tested by maximal metrazole seizure (MMS) test in mouse after 1 hr of peroral administration; assay type: functional; conditions: Hindlimb, po; method in brief: as §2
# [7] = test system: Rattus norvegicus; experiment: Inhibition of hind limb tonus was tested by maximal electroshock test (MES) in rat after 1 hr of peroral administration; assay type: functional; conditions: Hindlimb, po
# [8] = test system: Rattus norvegicus; experiment: Inhibition of hind limb tonus was tested by maximal electroshock test (MES) in rat after 4 hr of peroral administration; assay type: functional; conditions: Hindlimb, po
# [9] = test system: Rattus norvegicus; experiment: Inhibition of hind limb tonus was tested by maximal metrazole seizure test after 1 hr of peroral administration of compound; assay type: functional; conditions: Hindlimb, po
# [10] = test system: Rattus norvegicus; experiment: Inhibition of hind limb tonus was tested by maximal metrazole seizure test after 4 hr of peroral administration; assay type: functional; conditions: Hindlimb, po
# [11] = test system: Rattus norvegicus; experiment: Inhibition of hind limb tonus was tested at time of peak effect by maximal electroshock test (MES) on intraperitoneal administration of compound in rats; assay type: functional; conditions: Hindlimb, ip
# [12] = Protective index (rat) was from the ratio of plasma concentration at which side effects occur by plasma concentration at which anticonvulsant activity occur.; assay type: functional
# Method in brief: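 Rat plasma drug concentration at rotorod impairment was divided by the plasma concentration at MES anticonvulsant activity. Both were measured by HPLC-UV in plasma from dosed rats.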
# [13] = test system: Mus musculus; experiment: Inhibition of hind limb tonus was tested by maximal electroshock test (MES) in mouse after 1 hr of peroral administration of compound; assay type: functional; conditions: Hindlimb, po; method in brief: as §1
SMILES,ED50 [1] [mg/kg],ED50 [2] [mg/kg],TD50 at 1 h [3] [mg/kg],other results
CC(C)N(N)c1nnc(-c2ccccc2-c2ccccc2)s1,> 100,> 100,,
CN(N)c1nnc(CCc2ccccc2)s1.Cl,51,49,317,
CN(C)N(C)c1nnc(-c2ccccc2Cl)s1.Cl,53,> 100,347,
Cl.NNc1nnc(-c2ccc(-c3ccccc3)cc2)s1,> 200,,,
CC(C)NNc1nnc(-c2ccccc2Cl)s1,50,50,200,
CNN(Cc1ccccc1)c1nnc(-c2ccccc2Cl)s1.Cl,> 100,> 100,,
CN(N)c1nnc(Cc2ccccc2)s1.Cl,11,25,280,
CCCCCCOc1ccccc1-c1nnc(NNc2ccccc2)s1.Cl,> 100,> 100,,
CC(C)NNc1nnc(-c2ccccc2-c2ccccc2)s1,35,44,,
Cl.NNc1nnc(-c2ccccc2-c2ccccc2)s1,28,33,627,Decrease in blood pressure [4]: 18%
NN(Cc1ccccc1)c1nnc(-c2ccccc2Cl)s1,186,143,,
CN(N)c1nnc(-c2ccccc2Cc2ccccc2)s1.Cl,50,54,,
CCCCCCOc1ccccc1-c1nnc(N(C)NC)s1.Cl,< 250,39,,
CCCCN(N)c1nnc(-c2ccccc2C)s1.Cl,119,60,,
CCCCCCOc1ccccc1-c1nnc(N(C)NC(C)C)s1.Cl,97,56,,
Cc1ccccc1-c1nnc(N(C)NC2CCCC2)s1.Cl,110,81,,
CNN(C)c1nnc(-c2ccccc2Cl)s1,43,25,106,

SMILES,ED50 [1] [mg/kg],ED50 [2] [mg/kg],TD50 at 1 h [3] [mg/kg],other results
Cc1ccccc1-c1nnc(N(C)N(C)C)s1,25,68,167,
Cc1ccccc1-c1nnc(N(N)Cc2ccccc2)s1,27,44,> 200,
CCCCCCOc1ccccc1-c1nnc(NNC(C)C)s1.Cl,> 100,> 100,,
Cl.NN(Cc1ccccc1)c1nnc(-c2ccccc2-c2ccccc2)s1,> 200,> 200,,
CN(N)c1nnc(-c2ccccc2Cl)s1.Cl,20,41,136,
NN(CCc1ccccc1)c1nnc(-c2ccccc2Cl)s1,> 100,~200,,
Cl.Clc1ccccc1-c1nnc(NNCc2ccccc2)s1,> 100,> 100,,
Cc1ccccc1-c1nnc(NN(C)C)s1.Cl,60,> 100,> 250,
NC(=O)N1c2ccccc2C=Cc2ccccc21 [CARBAMAZEPINE],,,,ED50 [5]: 6 mg/kg; ED50 [6]: 11 mg/kg; ED50 [7]: 4 mg/kg; ED50 [8]: 7 mg/kg; ED50 [9]: 3 mg/kg; ED50 [10]: 5 mg/kg; ED50 [11]: 2 mg/kg; PI [12]: 2.51; ED50 [13]: 20 mg/kg
CCNN(Cc1ccccc1)c1nnc(-c2ccccc2C)s1.Cl,> 100,> 100,,
CNN(c1nnc(-c2ccccc2C)s1)C(C)C.Cl,> 100,> 100,,
CN(N)c1nnc(-c2ccccc2Sc2ccccc2)s1.Cl,43,27,,
CC(C)NN(C)c1nnc(-c2ccccc2-c2ccccc2)s1.Cl,55,66,,
Cc1ccccc1-c1nnc(N(C)NC(c2ccccc2)c2ccccc2)s1,> 200,> 200,,
CN(N)c1nnc(-c2ccccc2Oc2ccccc2)s1.Cl,33,33,< 400,
NN(c1ccccc1)c1nnc(-c2ccccc2-c2ccccc2)s1,> 100,> 100,,
